Assays:
Type in all cases: functional
[1] = organism: Rattus norvegicus; test: Cytoprotective activity in rats against the ethyl alcohol stimulated ulcers measured as effective dose
Summary of the method: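 Rats were dosed orally at 1–30 mg/kg, 30 min before an oral challenge of absolute ethanol. Ethanol-induced gastric lesions were scored 1 h later, and an effective dose was estimated.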

[2] = tested on: Rattus norvegicus; test: Antisecretory activity in pylorus ligated rats at a 40 mg/kg dose administered intraperitoneally; conditions: ip, route intraperitoneal
Summary of the method: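 Pylorus-ligated rats, six per compound and eight controls. Compound given intraperitoneally at 40 mg/kg at the time of ligation. Reduction in acid output measured over 4 h.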

[3] = tested on: Canis familiaris; test: Antisecretory activity in histamine stimulated dogs at 2 mg/kg dose administered intravenously; conditions: Canis lupus familiaris, route intravenous
Summary of the method: (§1)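 Adult mongrel dogs with surgically prepared Heidenhain pouches, acid secretion stimulated with histamine. Compound given intravenously (0.1-5 mg/kg range). Acid output reduction is expressed relative to the nondrug-treated control value in the same animal, each dog serving as its own control. Unless noted otherwise, one dog per compound. ED50 is the iv dose reducing acid output to 50% of control.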

[4] = tested on: Canis familiaris; test: Antisecretory activity in histamine stimulated dogs at 8 mg/kg dose administered orally; conditions: Canis lupus familiaris, route oral
Summary of the method: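 Heidenhain pouch mongrel dogs, histamine-stimulated acid secretion. Compound given orally at 2–8 mg/kg. Reduction in acid output is relative to the same animal's own nondrug control, since histamine response depends on pouch size. Usually a single dog per compound. Oral ED50 is the dose reducing acid output to 50% of control.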

[5] = tested on: Canis familiaris; test: Antisecretory activity in histamine stimulated dogs following 5 mg/kg i.v. administration.; conditions: Canis lupus familiaris, route intravenous; summary of the method: as §1

`Cc1nc2c(Oc3ccccc3)cccn2c1N` was tested, and the ED50 [1] was 5 mg/kg, the inhibition in vivo at 40 mg/kg [2] was 34% and the inhibition in vivo at 2 mg/kg [3] was 40%. For the same compound, the inhibition in vivo at 8 mg/kg [4] was 19%.

`COC(=O)Nc1c(C)nc2c(OCc3ccccc3)cccn12` was tested, and the inhibition in vivo at 40 mg/kg [2] was 0%.

`Cc1nc2c(OCc3ccccc3)cccn2c1CCN` showed an inhibition in vivo at 40 mg/kg [2] of 63%, an inhibition in vivo at 2 mg/kg [3] of 6% and an inhibition in vivo at 8 mg/kg [4] of 9%.

Compound `Cc1nc2c(OCCc3ccccc3)cccn2c1N` has an ED50 [1] of 5.2 mg/kg, an inhibition in vivo at 40 mg/kg [2] of 56% and an inhibition in vivo at 2 mg/kg [3] of 39%. For the same compound, the inhibition in vivo at 8 mg/kg [4] was 39%.

With `Cc1ccn2c(C)c(C)nc2c1OCc1ccccc1` the ED50 [1] was 16 mg/kg, the inhibition in vivo at 40 mg/kg [2] was 92% and the inhibition in vivo at 2 mg/kg [3] was 70%. The inhibition in vivo at 8 mg/kg [4] was 35%.

Compound `CNC(=O)Nc1c(C)nc2c(OCc3ccccc3)cccn12` has an ED50 [1] of 3.5 mg/kg, an inhibition in vivo at 40 mg/kg [2] of 22% and an inhibition in vivo at 5 mg/kg [5] of 27%.

`Cc1nc2c(SCc3ccccc3)cccn2c1N` gave an ED50 [1] of 5.7 mg/kg, an inhibition in vivo at 40 mg/kg [2] of 0% and an inhibition in vivo at 2 mg/kg [3] of 0%. For the same compound, the inhibition in vivo at 8 mg/kg [4] was 11%.

In the case of `Cc1nc2c(CCc3ccccc3)nccn2c1N`, the inhibition in vivo at 5 mg/kg [5] was 18%.

`Cc1nc2n(c1CC#N)CCCC2OCc1ccccc1` (configuration not stated) showed an inhibition in vivo at 40 mg/kg [2] of 44% and an inhibition in vivo at 5 mg/kg [5] of 0%.

For `Cc1nc2c(OCc3ccccc3)cccn2c1/N=C/N(C)C`, the ED50 [1] was 9.8 mg/kg, the inhibition in vivo at 40 mg/kg [2] was 64% and the inhibition in vivo at 2 mg/kg [3] was 12%. It also gave an inhibition in vivo at 8 mg/kg [4] of 0%.

For `Cc1nc2c(CCc3ccccc3)cccn2c1O`, the ED50 [1] was 9.6 mg/kg, the inhibition in vivo at 40 mg/kg [2] was 32% and the inhibition in vivo at 2 mg/kg [3] was 0%.

`CCCc1nc2c(OCc3ccccc3)cccn2c1N` showed an inhibition in vivo at 40 mg/kg [2] of 31%, an inhibition in vivo at 2 mg/kg [3] of 45% and an inhibition in vivo at 8 mg/kg [4] of 0%.

`Cc1nc2c(OCc3ccccc3)ccc(C)n2c1C` gave an ED50 [1] of 8 mg/kg, an inhibition in vivo at 40 mg/kg [2] of 26% and an inhibition in vivo at 2 mg/kg [3] of 13%.

Compound `Cc1nc2ccc(CCc3ccccc3)cn2c1N` has an ED50 [1] of 5.7 mg/kg, an inhibition in vivo at 40 mg/kg [2] of 52% and an inhibition in vivo at 2 mg/kg [3] of 6%. For the same compound, the inhibition in vivo at 8 mg/kg [4] was 0%.

`Cc1nc2cc(CCc3ccccc3)ccn2c1N` showed an ED50 [1] of 5.2 mg/kg, an inhibition in vivo at 40 mg/kg [2] of 50% and an inhibition in vivo at 2 mg/kg [3] of 17%. It also gave an inhibition in vivo at 8 mg/kg [4] of 0%.

For `CCCNc1c(C)nc2c(OCc3ccccc3)cccn12`, the ED50 [1] was 5.3 mg/kg, the inhibition in vivo at 40 mg/kg [2] was 99% and the inhibition in vivo at 2 mg/kg [3] was 12%. The inhibition in vivo at 8 mg/kg [4] was 68%.

For `CC(C)c1nc2c(OCc3ccccc3)cccn2c1N`, the ED50 [1] was 2.7 mg/kg, the inhibition in vivo at 40 mg/kg [2] was 0% and the inhibition in vivo at 2 mg/kg [3] was 24%. For the same compound, the inhibition in vivo at 8 mg/kg [4] was 0%.

`Cc1nc2c(NCc3ccccc3)cccn2c1N` was tested, and the ED50 [1] was 9.6 mg/kg, the inhibition in vivo at 40 mg/kg [2] was 84% and the inhibition in vivo at 2 mg/kg [3] was 98%. For the same compound, the inhibition in vivo at 8 mg/kg [4] was 89%.

With `Cc1cc(OCc2ccccc2)c2nc(C)c(N)n2c1` the ED50 [1] was 2.3 mg/kg, the inhibition in vivo at 40 mg/kg [2] was 65% and the inhibition in vivo at 2 mg/kg [3] was 46%. For the same compound, the inhibition in vivo at 8 mg/kg [4] was 50%.

`CCCCc1nc2c(OCc3ccccc3)cccn2c1N` gave an ED50 [1] of 7.5 mg/kg, an inhibition in vivo at 40 mg/kg [2] of 26% and an inhibition in vivo at 2 mg/kg [3] of 45%. It also gave an inhibition in vivo at 8 mg/kg [4] of 0%.

Compound `Cc1nc2c(OCc3ccccn3)cccn2c1N` has an ED50 [1] of 2.3 mg/kg, an inhibition in vivo at 40 mg/kg [2] of 16% and an inhibition in vivo at 8 mg/kg [4] of 15%.

In the case of `CC(=O)Nc1c(C)nc2c(OCc3ccccc3)cccn12`, the ED50 [1] was 4.6 mg/kg, the inhibition in vivo at 40 mg/kg [2] was 93% and the inhibition in vivo at 2 mg/kg [3] was 24%. For the same compound, the inhibition in vivo at 8 mg/kg [4] was 44%.

Work on `Cc1nc2c(OCc3ccccc3)cccn2c1NC=O` yielded an ED50 [1] of 10 mg/kg, an inhibition in vivo at 40 mg/kg [2] of 49% and an inhibition in vivo at 2 mg/kg [3] of 3%.

In the case of `CNc1c(C)nc2c(OCc3ccccc3)cccn12`, the ED50 [1] was 9.8 mg/kg and the inhibition in vivo at 40 mg/kg [2] was 55%.

`Cc1nc2c(OCc3ccccc3)cccn2c1N(C)C` was tested, and the ED50 [1] was 2.8 mg/kg, the inhibition in vivo at 40 mg/kg [2] was 76% and the inhibition in vivo at 2 mg/kg [3] was 85%. The inhibition in vivo at 8 mg/kg [4] was 72%.

`Cc1nc2c(OCc3ccc(C(F)(F)F)cc3)cccn2c1N` gave an ED50 [1] of 6.5 mg/kg, an inhibition in vivo at 40 mg/kg [2] of 78% and an inhibition in vivo at 2 mg/kg [3] of 0%. The inhibition in vivo at 8 mg/kg [4] was 8%.

Source: ChEMBL document CHEMBL1123641, “Antiulcer agents. 2. Gastric antisecretory, cytoprotective, and metabolic properties of substituted imidazo[1,2-a]pyridines and analogues” (J Med Chem, 1987)
